pIC50: −log10 of the molar value.

The subject of one assay is Eimeria acervulina. Nature of the assay: Anticoccidial activity (percent reduction in oocyst production) against Eimeria acervulina in white leghorn chickens at 100 ppm. On the set-up: scale not given: the % may be the effect or the level left. It is filed as functional. The method, boiled down:
(§1)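 White Leghorn chicks were acclimated, then at 3 days old sorted by weight and randomized to medicated or control diets. There were one or two replicates of two birds per treatment. After 24 h of premedication, one bird per replicate got E. acervulina and the other E. tenella, both drug-sensitive laboratory strains. Inocula were sporulated oocysts in tap water, 0.25 mL per bird, giving low-to-moderate infection.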

For the next assay, the system named is Eimeria tenella. Nature of the assay: Anticoccidial activity (percent reduction in oocyst production) against Eimeria tenella in white leghorn chickens at 100 ppm. It is filed as functional. On the set-up: scale not given: the % may be the effect or the level left. The method, boiled down: as §1
In assay [1] the target is cGMP-dependent protein kinase (Eimeria tenella, UniProt Q8MMZ8). Briefly: In vitro inhibition of Eimeria tenella cGMP-dependent protein kinase.
Sequence of cGMP-dependent protein kinase (Q8MMZ8 whole entry): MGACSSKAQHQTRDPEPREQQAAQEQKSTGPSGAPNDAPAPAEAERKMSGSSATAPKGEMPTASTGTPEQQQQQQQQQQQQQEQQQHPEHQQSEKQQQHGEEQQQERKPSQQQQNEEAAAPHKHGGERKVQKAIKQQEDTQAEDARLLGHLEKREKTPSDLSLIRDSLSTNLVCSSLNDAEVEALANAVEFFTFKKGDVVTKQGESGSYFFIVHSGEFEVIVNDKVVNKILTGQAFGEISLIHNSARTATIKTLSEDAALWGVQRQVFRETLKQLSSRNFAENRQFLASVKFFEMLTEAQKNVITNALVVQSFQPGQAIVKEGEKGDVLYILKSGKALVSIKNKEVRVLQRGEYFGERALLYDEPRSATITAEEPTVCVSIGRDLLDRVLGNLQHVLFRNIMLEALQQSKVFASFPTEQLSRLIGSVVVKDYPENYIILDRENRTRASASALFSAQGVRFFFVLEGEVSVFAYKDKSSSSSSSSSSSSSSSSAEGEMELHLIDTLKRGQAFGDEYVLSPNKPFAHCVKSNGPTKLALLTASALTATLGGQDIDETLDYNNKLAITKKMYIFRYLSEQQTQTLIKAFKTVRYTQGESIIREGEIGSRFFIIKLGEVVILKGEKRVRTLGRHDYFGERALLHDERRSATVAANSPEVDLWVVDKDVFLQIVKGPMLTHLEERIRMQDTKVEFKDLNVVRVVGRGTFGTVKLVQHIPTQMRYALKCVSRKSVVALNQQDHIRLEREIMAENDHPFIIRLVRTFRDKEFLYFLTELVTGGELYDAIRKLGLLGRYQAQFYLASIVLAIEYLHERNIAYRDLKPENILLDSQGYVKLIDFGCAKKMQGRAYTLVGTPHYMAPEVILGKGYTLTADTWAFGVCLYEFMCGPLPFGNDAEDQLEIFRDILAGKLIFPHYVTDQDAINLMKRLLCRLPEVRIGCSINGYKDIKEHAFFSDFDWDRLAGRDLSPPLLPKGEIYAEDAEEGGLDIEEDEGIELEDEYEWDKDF

With `CN1CCC(c2cc(-c3ccncc3)c(-c3ccc(F)cc3)[nH]2)CC1`, the Activity entry in the assay with Eimeria acervulina and in the assay with Eimeria tenella was “>=80%” throughout. This compound had a pIC50 in assay [1] of 9.15.

As to `OC1(CN2CCC(c3cc(-c4ccncc4)c(-c4ccc(F)cc4)[nH]3)CC2)CC1`, the Activity entry in the assay on Eimeria acervulina and with Eimeria tenella was “>=80%” in each case. In assay [1], this compound showed a pIC50 of 8.96.

Consider `CN1CCC(c2cc(-c3ccncc3)c(-c3ccc(F)cc3)s2)CC1`, for which the Activity result with Eimeria acervulina and in the assay with Eimeria tenella was “>=80%” in each case. This compound also gave a negative-log IC50 (pIC50) in assay [1] of 8.38.

Regarding `CN1CCC(c2[nH]c(-c3ccc(F)cc3)c(-c3ccncc3)c2Br)CC1`, the Activity with Eimeria acervulina and in the assay on Eimeria tenella was less than 50% in each case. Also, the pIC50 in assay [1] was 8.92.

With `CN1CCC(c2cc(-c3ccc(F)cc3)c(-c3ccc(F)cc3)[nH]2)CC1`, the Activity in the assay on Eimeria acervulina and in the assay with Eimeria tenella was less than 50% each time. The pIC50 in assay [1] is 7.81.

In the case of `CN1CCC(c2nc(-c3ccc(F)cc3)c(-c3ccncc3)o2)CC1`, the Activity entry in the assay on Eimeria acervulina and in the assay on Eimeria tenella was “>=80%” each time. The pIC50 in assay [1] was 9.01.

For the compound `OCCN1CCC(c2cc(-c3ccncc3)c(-c3ccc(F)cc3)[nH]2)CC1`, the Activity result in the assay on Eimeria acervulina and in the assay on Eimeria tenella was “>=80%” in each case. For the same compound, in assay [1], the pIC50 was 9.15.

As for `Cc1c(C2CCN(C)CC2)[nH]c(-c2ccc(F)cc2)c1-c1ccncc1`, the Activity with Eimeria acervulina and in the assay on Eimeria tenella was less than 50% in each case. The pIC50 in assay [1] is 9.00.

`CN1CCC(c2cc(-c3ccncc3)c(-c3ccc(F)c(Br)c3)[nH]2)CC1`: the Activity with Eimeria acervulina and in the assay on Eimeria tenella was less than 50% in each case. This compound also had a pIC50 in assay [1] of 9.82.

Consider `CN1CCC(c2[nH]c(-c3ccc(F)cc3)c(-c3ccncc3)c2Cl)CC1`, for which the Activity in the assay with Eimeria acervulina is reported as less than 50%. Further, the pIC50 in assay [1] is 8.99.

As to `CN1CCC(c2cc(-c3ccncc3)c(-c3ccc(C(F)(F)F)cc3)[nH]2)CC1`, the Activity in the assay with Eimeria acervulina and with Eimeria tenella was less than 50% each time. The same compound had a pIC50 in assay [1] of 7.26.

In the assay on Eimeria tenella, `CN1CCC(c2cc(-c3ccncc3)c(-c3ccc(F)cc3)o2)CC1` registered an Activity of less than 50%. Moreover, the pIC50 in assay [1] is 8.68.

Take `CCCN1CCC(c2cc(-c3ccncc3)c(-c3ccc(F)cc3)[nH]2)CC1`: the Activity with Eimeria acervulina and in the assay with Eimeria tenella was less than 50% throughout. In addition, the negative logarithm of the IC50 (pIC50) in assay [1] is 8.38.

For the compound `CN1CCC(c2nc(-c3ccc(F)cc3)c(-c3ccncc3)[nH]2)CC1`, the figures for the Activity in the assay on Eimeria acervulina and in the assay on Eimeria tenella were less than 50% and “>=80%”, respectively. Further, the pIC50 in assay [1] is 8.96.

With `Cc1cc(-c2cc(C3CCN(C)CC3)[nH]c2-c2ccc(F)cc2)ccn1`, the Activity in the assay on Eimeria acervulina and in the assay on Eimeria tenella was less than 50% in each case. In assay [1], this compound showed a pIC50 of 8.55.

For `CN1CCC(c2cc(-c3ccncc3)c(-c3ccc(F)cc3)nn2)CC1`, the Activity in the assay on Eimeria acervulina and in the assay with Eimeria tenella was less than 50% throughout. Also, the pIC50 in assay [1] is 6.00.

As for `CN1CCC(c2cc(-c3ccncc3)c(-c3ccc(OC(F)(F)F)cc3)[nH]2)CC1`, the Activity was less than 50% in the assay on Eimeria acervulina and “>=80%” in the assay with Eimeria tenella. Also, the negative logarithm of the IC50 (pIC50) in assay [1] is 7.34.

For `Cc1cc(-c2cc(C3CCN(C)CC3)[nH]c2-c2ccc(F)cc2)on1`, the Activity in the assay on Eimeria acervulina and in the assay with Eimeria tenella was less than 50% each time. The compound further showed a pIC50 in assay [1] of less than 6.00.

On to `CN1CCC(c2cc(-c3ccncc3)c(-c3ccccc3)[nH]2)CC1`, for which, in assay [1], the pIC50 is 8.51.

For the compound `CN1CCC1CN1CCC(c2cc(-c3ccncc3)c(-c3ccc(F)cc3)[nH]2)CC1` (stereo not given), the Activity result with Eimeria acervulina and with Eimeria tenella was “>=80%” each time. This compound also gave a negative-log IC50 (pIC50) in assay [1] of 9.55.

On to `CN1CCC(c2cc(-c3ccncc3)c(-c3ccc(F)c(Cl)c3)[nH]2)CC1`, for which the Activity result in the assay on Eimeria tenella is “>=80%”. In assay [1], this compound gave a pIC50 of 9.36.

Take `CN1CCC(c2cc(-c3ccncc3)c(-c3ccc(F)c(F)c3)[nH]2)CC1`: the values for the Activity in the assay with Eimeria acervulina and in the assay with Eimeria tenella were less than 50% and “>=80%”, respectively. This compound also had a pIC50 in assay [1] of 8.70.

For `CN1CCC(c2cc(-c3ccncc3)c(-c3ccc(S(C)(=O)=O)cc3)[nH]2)CC1`, the Activity in the assay on Eimeria acervulina is on record as less than 50%; with Eimeria tenella it was “>=80%”. In assay [1], this compound showed a negative-log IC50 (pIC50) of 7.38.

Take `CN1CCC(c2cc(-c3ccccn3)c(-c3ccc(F)cc3)[nH]2)CC1`: the Activity in the assay on Eimeria acervulina and in the assay with Eimeria tenella was less than 50% throughout. The pIC50 in assay [1] was 7.63.

`NCCN1CCC(c2cc(-c3ccncc3)c(-c3ccc(F)cc3)[nH]2)CC1`: the Activity with Eimeria acervulina and in the assay with Eimeria tenella was less than 50% in each case. Moreover, the pIC50 in assay [1] was 9.55.

For `CN1CCC(c2cc(-c3cccnc3)c(-c3ccc(F)cc3)[nH]2)CC1`, in the assay on Eimeria tenella, the Activity is less than 50%. Moreover, the pIC50 in assay [1] was 7.93.

With `CN1CCC(c2cc(-c3ccncc3)c(-c3nccs3)[nH]2)CC1`, the Activity with Eimeria acervulina and in the assay on Eimeria tenella was less than 50% throughout. Besides, in assay [1], the negative-log IC50 (pIC50) was 7.40.

As for `CC(=O)CN1CCC(c2cc(-c3ccncc3)c(-c3ccc(F)cc3)[nH]2)CC1`, the Activity in the assay with Eimeria acervulina and in the assay with Eimeria tenella was less than 50% each time. In addition, in assay [1], the pIC50 was 9.49.

Regarding `Cc1cnccc1-c1cc(C2CCN(C)CC2)[nH]c1-c1ccc(F)cc1`, the Activity in the assay on Eimeria acervulina and in the assay with Eimeria tenella was less than 50% in each case. In addition, the pIC50 in assay [1] is 8.77.

Regarding `CN1CCC(c2cc(-c3ccncc3)c(-c3ccoc3)[nH]2)CC1`, the Activity in the assay on Eimeria acervulina and in the assay on Eimeria tenella was less than 50% in each case. For the same compound, the pIC50 in assay [1] was 7.58.

Regarding `CN1CCC(c2cc(-c3ccncc3)c(-c3ccco3)[nH]2)CC1`, the Activity in the assay with Eimeria acervulina and in the assay on Eimeria tenella was less than 50% in each case. In addition, the pIC50 in assay [1] is 7.95.

On to `CN1CCC(c2cc(-c3ccncc3)c(-c3ccsc3)[nH]2)CC1`, for which the Activity with Eimeria acervulina and in the assay with Eimeria tenella was less than 50% in each case. Besides, the negative logarithm of the IC50 (pIC50) in assay [1] was 7.92.

On to `NCCCN1CCC(c2cc(-c3ccncc3)c(-c3ccc(F)cc3)[nH]2)CC1`, for which the Activity in the assay on Eimeria acervulina and with Eimeria tenella was less than 50% each time. Also, the pIC50 in assay [1] is 10.34.

On to `CN1CCC(c2cc(-c3ccncc3)c(-c3ccc(Cl)cc3)[nH]2)CC1`, for which the Activity entry with Eimeria acervulina was “>=80%”; in the assay on Eimeria tenella, less than 50%. Further, the pIC50 in assay [1] is 9.00.

In the case of `CC(N)CN1CCC(c2cc(-c3ccncc3)c(-c3ccc(F)cc3)[nH]2)CC1` (stereo not given), the Activity result with Eimeria acervulina and in the assay on Eimeria tenella was “>=80%” each time. In assay [1], this compound showed a pIC50 of 8.70.

For the compound `OCCCN1CCC(c2cc(-c3ccncc3)c(-c3ccc(F)cc3)[nH]2)CC1`, the Activity entry with Eimeria acervulina is given as “>=80%”. Moreover, the pIC50 in assay [1] is 9.28.

On to `CN1CCC(c2cc(-c3ccncc3)c(-c3ccc(O)cc3)[nH]2)CC1`, for which the Activity with Eimeria acervulina and in the assay with Eimeria tenella was less than 50% in each case. The same compound had a pIC50 in assay [1] of 7.30.

In the case of `NC1(CN2CCC(c3cc(-c4ccncc4)c(-c4ccc(F)cc4)[nH]3)CC2)CC1`, the Activity in the assay on Eimeria acervulina and with Eimeria tenella was less than 50% in each case. Besides, the pIC50 in assay [1] is 9.62.

As to `CN1CCC(c2cc(-c3ccncc3)c(-c3cccc(F)c3)[nH]2)CC1`, the Activity in the assay with Eimeria acervulina and in the assay on Eimeria tenella was less than 50% each time. The same compound gave a pIC50 in assay [1] of 8.13.

For orientation: pIC50 means −log10 of the IC50, conventionally taken in molar units.
